Reference: PMC5935190 (Drug Design, Development and Therapy, 2018)
In brackets after ≈: the same amount, converted by molar mass. Entries after “also recorded” stand apart in the source; their conditions may differ.

Columns and labels:
M. tuberculosis BioA = target: T1, M. tuberculosis BioA (Mycobacterium tuberculosis, UniProt P9WQ81); assay: biochemical; type: biochemical
T1 sequence (P9WQ81 1-437): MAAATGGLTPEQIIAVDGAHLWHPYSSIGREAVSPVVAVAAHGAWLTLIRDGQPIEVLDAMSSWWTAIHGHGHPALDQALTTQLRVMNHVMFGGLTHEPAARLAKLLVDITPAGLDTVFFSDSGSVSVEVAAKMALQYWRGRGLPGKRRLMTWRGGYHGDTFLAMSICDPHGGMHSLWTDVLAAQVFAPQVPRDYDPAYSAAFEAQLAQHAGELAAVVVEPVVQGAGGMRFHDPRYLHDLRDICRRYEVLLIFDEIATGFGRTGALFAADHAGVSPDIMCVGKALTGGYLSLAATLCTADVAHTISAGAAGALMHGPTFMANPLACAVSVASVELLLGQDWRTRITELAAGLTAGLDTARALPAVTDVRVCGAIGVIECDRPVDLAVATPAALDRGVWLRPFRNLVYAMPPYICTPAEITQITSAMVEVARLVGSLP

M. tuberculosis H37Rv [1] = assay: microbe, parasite or virus in culture; type: cell-based; conditions: Mycobacterium tuberculosis, read-out: MIC90 in Sauton's medium
[2] = system: Chinese hamster ovary cell line (CHO); assay: Cytotoxicity assay; type: cell-based; conditions: at 50 μg/mL
Summary of the method: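 CHO cells were grown in DMEM with 10% FBS and 1X antibiotic-antimycotic, then seeded at 1×10^4 cells per well. They were exposed to the test compound at 1 μg/mL to 200 μg/mL for 48 h. 0.01% resazurin dye was then added to measure cell viability.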

M. tuberculosis H37Rv [3] = type: cell-based, Mycobacterium tuberculosis

Compound: CC1(c2ccc(S(=O)(=O)c3ccccc3)cc2)OC(=O)C=CC1=O (stereo not shown) [Compound A65, 6-methyl-6-[4-(phenylsulfonyl)phenyl]-2H-pyran-2,5(6H)-dione]
- IC50 (M. tuberculosis BioA; IC50 (μM) BioA): 114 µM
- IC50 (M. tuberculosis BioA; IC50 (μg/mL) BioA, mean ± SD): 114 µM
- MIC90 (M. tuberculosis H37Rv [1]): 80 µg/mL (≈ 234 µM)
- Toxicity in CHO cell line [2]: moderate toxicity

Compound: O=C(O)c1ccc(C=NNC(=O)c2cccc3ccccc23)cc1 [Compound X21]
- Percent inhibition of BioA at 100 μg/mL (M. tuberculosis BioA): weak inhibition; also recorded: poor inhibition
- MIC90 (μM) for M. tuberculosis growth inhibition (M. tuberculosis H37Rv [3]): 7.86 µM
- MIC90 (μg/mL) for M. tuberculosis growth inhibition (M. tuberculosis H37Rv [3]): 2.5 µg/mL
